How the values were obtained:
Type in all cases: functional, cell-based
[1] = system: NCI/ADR-RES; assay: Cytotoxicity against human NCI/ADR-RES cells
Method in brief: (§1)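 Human tumour cell lines (A549 lung adenocarcinoma, PANC-1 pancreatic, NCI/ADR-RES […], formerly MCF-7/ADR) obtained from ATCC. In vitro proliferation inhibition run by a previously described protocol. Each sample assayed at least three times to derive the final IC50.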

[2] = system: A549; assay: Cytotoxicity against human A549 cells; method in brief: as §1
[3] = system: PANC-1; assay: Cytotoxicity against human PANC1 cells; method in brief: as §1

| SMILES | IC50 [1] [µM] | IC50 [2] [µM] | IC50 [3] [µM] |
| --- | --- | --- | --- |
| C=C(CCC(C)C)COC(=O)[C@H](O)C/C=C\C[C@@H]1O[C@@H]2/C=C/C/C=C/C(C)=C\[C@H]3O[C@@H](C/C=C/C=C/C(=O)O[C@H](C2)[C@@]1(C)CO)C[C@H](O)[C@H]3C [LASONOLIDE A] | 0.49 | 0.0086 | 0.089 |
| CC1=C/[C@H]2O[C@@H](C/C=C/C=C/C(=O)O[C@@H]3C[C@@H](/C=C/C\C=C\1)O[C@@H](C/C=C\C[C@@H](O)C(=O)O)[C@]3(C)CO)C[C@H](O)[C@H]2C [LASONOLIDES F] | > 9 | > 9 | 15.6 |
| CC1=C/[C@H]2O[C@@H](C/C=C/C=C/C(=O)O[C@@H]3C[C@@H](/C=C/C\C=C\1)O[C@@H](C/C=C\CCO)[C@]3(C)CO)C[C@H](O)[C@H]2C [LASONOLIDE D] | > 9 | 4.5 | 4.89 |
| C=C(COC(=O)[C@H](O)C/C=C\C[C@@H]1O[C@@H]2/C=C/C/C=C/C(C)=C\[C@H]3O[C@@H](C/C=C/C=C/C(=O)O[C@H](C2)[C@@]1(C)COC(=O)CCCCCCCCCCC)C[C@H](O)[C@H]3C)C(O)CC(C)C (stereo partly drawn) [LASONOLIDE G] | > 6 | > 6 | > 6 |
| CCOC(=O)[C@H](O)C/C=C\C[C@@H]1O[C@@H]2/C=C/C/C=C/C(C)=C\[C@H]3O[C@@H](C/C=C/C=C/C(=O)O[C@H](C2)[C@@]1(C)CO)C[C@H](O)[C@H]3C [LASONOLIDE E] | > 8 | 0.31 | 0.57 |
| C=C(COC(=O)[C@H](O)C/C=C\C[C@@H]1O[C@@H]2/C=C/C/C=C/C(C)=C\[C@H]3O[C@@H](C/C=C/C=C/C(=O)O[C@H](C2)[C@@]1(C)CO)C[C@H](O)[C@H]3C)C(O)CC(C)C (stereo partly drawn) [LASONOLIDE C] | 1.12 | 0.13 | 0.38 |
